{"data": "Results collected from several papers", "PIK3CA I800L": "Phosphatidylinositol 4,5-bisphosphate 3-kinase catalytic subunit alpha isoform (PIK3CA, Homo sapiens, UniProt P42336, I800L)", "PIK3CA M1043I": "Phosphatidylinositol 4,5-bisphosphate 3-kinase catalytic subunit alpha isoform (PIK3CA, Homo sapiens, UniProt P42336, M1043I)", "PIK3CA H1047L": "Phosphatidylinositol 4,5-bisphosphate 3-kinase catalytic subunit alpha isoform (PIK3CA, Homo sapiens, UniProt P42336, H1047L)", "PIK3CA E545A": "Phosphatidylinositol 4,5-bisphosphate 3-kinase catalytic subunit alpha isoform (PIK3CA, Homo sapiens, UniProt P42336, E545A)", "PIK3CA E545K": "Phosphatidylinositol 4,5-bisphosphate 3-kinase catalytic subunit alpha isoform (PIK3CA, Homo sapiens, UniProt P42336, E545K)", "PIK3CA C420R": "Phosphatidylinositol 4,5-bisphosphate 3-kinase catalytic subunit alpha isoform (PIK3CA, Homo sapiens, UniProt P42336, C420R)", "PIK3CA H1047Y": "Phosphatidylinositol 4,5-bisphosphate 3-kinase catalytic subunit alpha isoform (PIK3CA, Homo sapiens, UniProt P42336, H1047Y)", "PIK3CA": "Phosphatidylinositol 4,5-bisphosphate 3-kinase catalytic subunit alpha isoform (PIK3CA, Homo sapiens, UniProt P42336)", "PIK3CA Q546K": "Phosphatidylinositol 4,5-bisphosphate 3-kinase catalytic subunit alpha isoform (PIK3CA, Homo sapiens, UniProt P42336, Q546K)", "note": "Compare with care: the assays were run in different laboratories."}
{"Structure (SMILES)": "CN1CCN(c2ccc(Nc3nccc(-c4cccc([N+](=O)[O-])c4)n3)cc2C(F)(F)F)CC1", "target": "PIK3CA I800L", "assay": "binding", "setting": "10 µM", "remaining binding [%]": 18}
{"Structure (SMILES)": "Cc1cnc(Nc2ccc(C(=O)N3CCC(N4CCCC4)CC3)cc2)nc1-c1cc2ccccc2s1", "target": "PIK3CA M1043I", "assay": "binding, competition with immobilised ligand", "setting": "1 µM", "remaining binding [%]": 74}
{"Structure (SMILES)": "CCS(=O)(=O)c1cc2cc(C[C@@](O)(CC(C)(C)c3ccc(F)cc3C(N)=O)C(F)(F)F)[nH]c2cn1", "target": "PIK3CA M1043I", "assay": "cell-free assay, competition with immobilised ligand", "setting": "1 µM", "remaining binding [%]": 99}
{"Structure (SMILES)": "CN(c1nccc(-c2cnn3ncccc23)n1)C1CC1", "target": "PIK3CA H1047L", "assay": "binding", "setting": "1 µM", "remaining binding [%]": 100}
{"Structure (SMILES)": "CCN1CCN(Cc2ccc(C(=O)Nc3ccc(C)c(Oc4ccc5c(c4)CC(=O)N5)c3)cc2C(F)(F)F)CC1", "target": "PIK3CA E545A", "assay": "binding, competition with immobilised ligand", "setting": "1 µM", "remaining binding [%]": 71}
{"Structure (SMILES)": "CN(c1ccnc(CNc2nc(Nc3ccc4c(c3)CC(=O)N4)ncc2C(F)(F)F)n1)S(C)(=O)=O", "target": "PIK3CA E545K", "assay": "cell-free assay, competition with immobilised ligand", "setting": "1 µM", "remaining binding [%]": 100}
{"Structure (SMILES)": "CN(C)c1ncc(F)c(-c2cnn3ncccc23)n1", "target": "PIK3CA C420R", "assay": "binding", "setting": "1 µM", "remaining binding [%]": 46}
{"Structure (SMILES)": "O=C(c1ccc(Nc2nccc(-c3cc4ccccc4s3)n2)cc1)N1CCC(N2CCCC2)CC1", "target": "PIK3CA H1047Y", "assay": "binding, competition with immobilised ligand", "setting": "1 µM", "remaining binding [%]": 61}
{"Structure (SMILES)": "CN1CC[C@H](c2c(O)cc(O)c3c(=O)cc(-c4ccccc4Cl)oc23)[C@H](O)C1", "target": "PIK3CA", "assay": "cell-free assay, competition with immobilised ligand", "setting": "0.1 µM", "remaining binding [%]": 100}
{"Structure (SMILES)": "CS(=O)(=O)NCC[C@H](NC(=O)c1cncc2c1cnn2-c1ccc(F)cc1)c1ccnc(S(C)(=O)=O)c1", "target": "PIK3CA", "assay": "cell-free assay, competition with immobilised ligand", "setting": "1 µM", "remaining binding [%]": 83}
{"Structure (SMILES)": "N[C@@H]1CCN(c2nccc(-c3cnn4ncccc34)n2)C1", "target": "PIK3CA Q546K", "assay": "binding", "setting": "1 µM", "remaining binding [%]": 100}
{"Structure (SMILES)": "O=C(c1ccc(Nc2ncc(Cl)c(-c3ccc(Cl)s3)n2)cc1)N1CCC(N2CCCC2)CC1", "target": "PIK3CA E545K", "assay": "binding, competition with immobilised ligand", "setting": "1 µM", "remaining binding [%]": 70}
{"Structure (SMILES)": "O=C(NCCCC1CCCCC1)c1ccc(CNC(=O)c2cnn(-c3ccccc3)c2C(F)(F)F)cc1", "target": "PIK3CA H1047L", "assay": "cell-free assay, competition with immobilised ligand", "setting": "0.1 µM", "remaining binding [%]": 86}
{"Structure (SMILES)": "COc1ncc2cc3ccccc3nc2c1C#N", "target": "PIK3CA Q546K", "assay": "cell-free assay, competition with immobilised ligand", "setting": "5 µM", "remaining binding [%]": 99}
{"Structure (SMILES)": "F[C@@H]1CCN(c2nccc(-c3cnn4ncccc34)n2)C1", "target": "PIK3CA I800L", "assay": "binding", "setting": "1 µM", "remaining binding [%]": 100}
{"Structure (SMILES)": "O=C(Nc1c[nH]nc1C(=O)NC1CCNCC1)c1cc(F)cc(F)c1", "target": "PIK3CA C420R", "assay": "binding, competition with immobilised ligand", "setting": "1 µM", "remaining binding [%]": 100}
{"Structure (SMILES)": "C=CC(=O)N1CCC(C(=O)NCC(=O)N2CCN(c3nc(-c4cnc(N)nc4C(F)F)nc(N4CCOCC4)n3)CC2)CC1", "target": "PIK3CA E545A", "assay": "binding, competition with immobilised ligand", "setting": "1 µM", "remaining binding [%]": 0.5}
{"Structure (SMILES)": "CS(=O)(=O)N1CCCC(NC(=O)[C@H](CCC2CCCCC2)NC(=O)c2ccc(CNC(=O)c3cnc4ccccn34)cc2)C1 (stereo partly drawn)", "target": "PIK3CA", "assay": "binding, competition with immobilised ligand", "setting": "1 µM", "remaining binding [%]": 37}
{"Structure (SMILES)": "FC(F)(F)Oc1cccc(-c2cnc3ccc(-c4ccncc4)nn23)c1", "target": "PIK3CA", "assay": "cell-free assay, competition with immobilised ligand", "setting": "5 µM", "remaining binding [%]": 35}
{"Structure (SMILES)": "CN(C)c1nccc(-c2cnc3ncccn23)n1", "target": "PIK3CA M1043I", "assay": "binding", "setting": "1 µM", "remaining binding [%]": 84}
{"Structure (SMILES)": "C[C@@H](c1ccc(-n2cnc3c(N)ncnc32)cc1)N1CCc2nn(C)c(Cc3ccccc3)c2C1=O", "target": "PIK3CA M1043I", "assay": "binding, competition with immobilised ligand", "setting": "0.1 µM", "remaining binding [%]": 89}
{"Structure (SMILES)": "CNC(=O)[C@@H]1CC[C@@H](n2c(-c3ccc4cnccc4c3)nc3ccc(C(=O)NCc4cccc(C(N)=O)c4)cc32)C1", "target": "PIK3CA H1047L", "assay": "binding, competition with immobilised ligand", "setting": "1 µM", "remaining binding [%]": 100}
{"Structure (SMILES)": "CN(CCCC(F)(F)F)c1nccc(-c2cnn3ncccc23)n1", "target": "PIK3CA I800L", "assay": "binding", "setting": "1 µM", "remaining binding [%]": 100}
{"Structure (SMILES)": "CN1CCN(c2ccc(Nc3nccc(-c4ccccc4)n3)cc2C(F)(F)F)CC1", "target": "PIK3CA I800L", "assay": "binding", "setting": "10 µM", "remaining binding [%]": 56}
{"Structure (SMILES)": "COc1cnc(Nc2cccc(S(N)(=O)=O)c2)nc1N1CCN(c2ccccc2)C(=O)C1", "target": "PIK3CA E545A", "assay": "binding, competition with immobilised ligand", "setting": "1 µM", "remaining binding [%]": 98}
{"Structure (SMILES)": "c1cncc(-c2cccc(Nc3nccc(NC4CCCCC4)n3)c2)c1", "target": "PIK3CA H1047Y", "assay": "binding, competition with immobilised ligand", "setting": "10 µM", "remaining binding [%]": 89}
{"Structure (SMILES)": "O=C(NCCCN1CCOCC1)c1ccc(Nc2nccc(-c3cc4ccccc4s3)n2)cc1", "target": "PIK3CA", "assay": "binding, competition with immobilised ligand", "setting": "1 µM", "remaining binding [%]": 93}
{"Structure (SMILES)": "Nc1ncc2c(n1)-c1c([nH]c3ccc(C#CC4CC4)cc13)CCCC2", "target": "PIK3CA E545A", "assay": "binding, competition with immobilised ligand", "setting": "1 µM", "remaining binding [%]": 89}
{"Structure (SMILES)": "COc1cnc(Nc2cccc(S(N)(=O)=O)c2)nc1N1CCN(c2ccccc2)CC1", "target": "PIK3CA Q546K", "assay": "binding, competition with immobilised ligand", "setting": "1 µM", "remaining binding [%]": 70}
{"Structure (SMILES)": "O=C(c1ccc(Nc2ncc(Cl)c(-c3cc4ccccc4s3)n2)cc1)N1CCC(N2CCCC2)CC1", "target": "PIK3CA H1047Y", "assay": "binding, competition with immobilised ligand", "setting": "1 µM", "remaining binding [%]": 70}
{"Structure (SMILES)": "O=C(NCc1ncc(C(F)(F)F)cc1Cl)c1ccc2c(c1)C1(CCS(=O)(=O)CC1)[C@H](C1CC1)N2S(=O)(=O)c1ccc(F)cc1", "target": "PIK3CA H1047L", "assay": "cell-free assay, competition with immobilised ligand", "setting": "1 µM", "remaining binding [%]": 77}
{"Structure (SMILES)": "C[C@H]1CCN(c2nccc(-c3cnn4ncccc34)n2)C1", "target": "PIK3CA M1043I", "assay": "binding", "setting": "1 µM", "remaining binding [%]": 100}
{"Structure (SMILES)": "NS(=O)(=O)c1cc(NC(=O)C2(c3ccccc3Cl)CC2)ccc1Oc1cccc(Cl)c1", "target": "PIK3CA", "assay": "cell-free assay, competition with immobilised ligand", "setting": "1 µM", "remaining binding [%]": 100}
{"Structure (SMILES)": "O=C(NCCCN1CCOCC1)c1ccc(Nc2ncc(Cl)c(-c3ccc(Cl)s3)n2)cc1", "target": "PIK3CA M1043I", "assay": "binding, competition with immobilised ligand", "setting": "1 µM", "remaining binding [%]": 100}
{"Structure (SMILES)": "CN1CCN(c2cnc3c(C4CCN(C(=O)c5ccc(OC(F)(F)F)cc5N)CC4)ncnc3c2)CC1", "target": "Phosphatidylinositol 4,5-bisphosphate 3-kinase catalytic subunit alpha isoform (PIK3CA, Homo sapiens, UniProt P42336, E542K)", "assay": "cell-free assay, competition with immobilised ligand", "setting": "1 µM", "remaining binding [%]": 100}
{"Structure (SMILES)": "O=C(NCC1CCOCC1)c1n[nH]cc1NC(=O)c1c(F)cccc1F", "target": "PIK3CA", "assay": "binding, competition with immobilised ligand", "setting": "1 µM", "remaining binding [%]": 100}
